Test results published in article PMC5992617 (ACS chemical biology, 2017).
Like-named read-outs stand apart in the source and are kept apart here. Where no end group is shown, it is not given here. FAM = fluorescein amidite

How the values were obtained:
[1] = tested on: wild-type (WT) mouse embryonic fibroblasts (MEFs); experiment: Clonogenic survival assay in WT MEFs with cisplatin; assay type: cell-based; settings: cisplatin 0.6 μM, 4 or 5 1.5 μM, alone
In short: (§1)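 Wild-type or Rev1⁻/⁻ mouse embryonic fibroblasts in DMEM with 10% FBS and 1% penicillin/streptomycin at 37°C, 5% CO₂. Seeded at 600 cells/well and left overnight. […] Colonies of ≥40 cells Coomassie-counted and expressed relative to DMSO controls. Two experiments, each in triplicate.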

[2] = tested on: HPRT gene mutation frequency in HT1080 cells; experiment: HPRT mutagenesis assay in HT1080 cells; assay type: cell-based, human; settings: cisplatin alone 0.6 μM
[3] = tested on: Rev1^−/− mouse embryonic fibroblasts (MEFs); experiment: Clonogenic survival assay in Rev1−/− MEFs with cisplatin; assay type: cell-based; settings: cisplatin 0.6 μM alone
In short: as §1

HT1080 cells = experiment: Clonogenic survival assay in HT1080 cells with cisplatin; assay type: cell-based, human; settings: cisplatin 0.6 μM, 4 or 5 1.5 μM, alone
In short: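 HT1080 cells in RPMI 1640 with 10% FBS and 1% penicillin/streptomycin at 37°C, 5% CO₂. Seeded at 600 cells/well in 6-well plates and left overnight. […] Fixed in methanol/acetic acid and Coomassie-stained. Colonies of ≥40 cells counted relative to DMSO controls; Student t-test.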

[4] = target: T1, C-terminal domain from human Rev1 (Rev1-CT) (human, UniProt Q9UBZ9 1158-1251); experiment: SEC
T1 sequence (looked up): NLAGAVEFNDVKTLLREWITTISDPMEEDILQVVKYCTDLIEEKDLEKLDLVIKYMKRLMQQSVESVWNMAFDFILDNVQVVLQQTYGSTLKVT

[5] = target: T1, C-terminal domain from human Rev1 …; experiment: fluorescence polarisation
[6] = target: T1, C-terminal domain from human Rev1 …; experiment: fluorescence polarisation; remark: listed apart in the source

In the case of N.N.[Cl][Pt][Cl] [cisplatin], the “Clonogenic growth of WT MEFs, single agent” value [1] is reported as “minimal effect on clonogenic growth”, the “Increase in HPRT mutations compared to non-treated cells” value [2] is reported as “approximately 1.9 fold” and the “Sensitivity of Rev1−/− MEFs to cisplatin compared with WT MEFs” value [3] is reported as “significantly more sensitive”. For the same molecule, the “Colony formation of HT1080 cells, single agent” value (HT1080 cells) was “minimal effect on colony formation”.

{FAM}-EMSHKKSFFDKKRSER (peptide, UniProt Q9UBT6 560-575, looked up): binds [4].

EMSHKKSFFDKKRSER (peptide, UniProt Q9UBT6 560-575, looked up) [unlabeled Polκ-RIR] gave an IC50 [5] of 6.6 ± 0.1 µM and an IC50 [6] of 7.3 ± 1.4 µM.
